B1: NELF-E aptamer (parent)
chain: CCCAACGACUGCCGAGCGAGAUUACGCUUGAGCGCCCCACUGAGGAUGCCCACGGGCGAUUGGGGCACGG

Variants of B1 are the subject of this series. Nature of the series: HiTS-RAP. The following applies: with NELF-E (Drosophila). Put shortly:
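Aptamer DNA templates carrying a T7 promoter and ter site were sequenced on an Illumina GAIIx flowcell, then transcribed in situ by T7 RNA polymerase and halted by GST-Tus (30 minutes, 37°C). Clusters were imaged after 30-minute room-temperature equilibration with NELF-E-mOrange at 0.064 to 1000 nM in HEPES binding buffer, and only the first binding curve was used. Intensities were normalised to sequencing intensity and averaged per sequence. Kd came from weighted Hill fits, keeping fits with variance below 1,000,000.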
Consider CCCAACGACUGCCUAGCAAGAUUACGCUUGAGCGCCCCACUGAGGAUGCCCACGGGCGAUUGGGGCACGG [G14U G18A], for which the Kd (usually the free concentration of one partner at which half of the binding sites on the other are occupied at equilibrium, for simple one-to-one binding) was 6.29 nM.
As for CCCAACGACUGCCUAGCGAGAUUACGCUUGAGUGCCCCACUGAGGAUGCCCACGGGCGAUUGGGGCACGG [G14U C33U], the dissociation constant Kd is 5.15 nM.
For CCCAACGACUGCCGGGCGAGAUUACGCUUGAGCGCCCCACGGAGGAUGCCCACGGGCGAUUGGGGCACGG [A15G U41G], the Kd came out at 5.7 nM.
Regarding CCCAACGACUGCCGGGCGGGAUUACGCUUGAGCGCCCCACUGAGGAUGCCCACGGGCGAUUGGGGCACGG [A15G A19G], the Kd was determined as 6.95 nM.
With CCCAACGACUGCCGUGCGAGAUUACGCUUGAGCGCCCCACUGAGGAUGCCCACGGGCGACUGGGGCACGG [A15U U60C] the figure was 10.7 nM; with CCCAACGACUGCCGUGCGGGAUUACGCUUGAGCGCCCCACUGAGGAUGCCCACGGGCGAUUGGGGCACGG [A15U A19G], 9.2 nM; with CCCAACGACUGCCUAGCGAGAUUACGCUUGAGCGUCCCACUGAGGAUGCCCACGGGCGAUUGGGGCACGG [G14U C35U], 10.1 nM.
For CCCAACGACUGCCUAGCGAGAUUACGCUUGAGCGCCCCACUGAGGAUGCCCACGGGCGAUCGGGGCACGG [G14U U61C], the equilibrium dissociation constant (Kd) was found to be 86.8 nM.
CCCAACGACUGCCUAGCGAGAUUACGCUUGAGCGCCCCACUGAGGAUGCCCACGGGCGAUAGGGGCACGG [G14U U61A]: the Kd was found to be 36 nM.
Under CCCAACGACUGCCGUGCGAGAUUACGCUUGAGCGCCCCACUGAGGAUGCCCACGGGUGAUUGGGGCACGG [A15U C57U] stands 14.3 nM.
Under CCCAACGACUGCCUAGCGAGAUUACGCUUGAGCGCCUCACUGAGGAUGCCCACGGGCGAUUGGGGCACGG [G14U C37U] stands 21.2 nM; under CCCAACGACUGCCGUGCGAGAUGACGCUUGAGCGCCCCACUGAGGAUGCCCACGGGCGAUUGGGGCACGG [A15U U23G], 5.84 nM.
On to CCCAACGACUGCCUAGCGAGAUUACGCUUGAGCGCCCCACUGAGGAUGCCCACGGGCGAUUGGGGCUCGG [G14U A67U], for which the Kd worked out at 6.23 nM.
On to CCCAACGACUGCCUAGCGAGAUUACGCUUGAGCGCCCCACUGAGGAUGCCCACGGGCGAUUGGGGCGCGG [G14U A67G], for which the Kd is 6.8 nM.
In the case of CCCAACGACUGCCUAGCGAGAUUACGCUCGAGCGCCCCACUGAGGAUGCCCACGGGCGAUUGGGGCACGG [G14U U29C], the Kd came out at 7.48 nM.
With CCCAACGACUGCCUAGCGAGAUUACGCUAGAGCGCCCCACUGAGGAUGCCCACGGGCGAUUGGGGCACGG [G14U U29A] the figure was 5.7 nM; with CCCAACGACUGCCUAGCGAGAUUACGCUGGAGCGCCCCACUGAGGAUGCCCACGGGCGAUUGGGGCACGG [G14U U29G], 6.2 nM; with CCCAACGACUGCCUAGCGAGAUUACGCUUGAGCGCCCCACUGAGGAUGCCCACAGGCGAUUGGGGCACGG [G14U G54A], 12.6 nM.
CCCAACGACUGCCGUGCGAUAUUACGCUUGAGCGCCCCACUGAGGAUGCCCACGGGCGAUUGGGGCACGG [A15U G20U]: the Kd stood at 7.81 nM.
With CCCAACGACUGCCUAGCGAGAUUACGCUUGAGCGCCCCACUGAGGAUGCCCACGGGUGAUUGGGGCACGG [G14U C57U] the figure was 5.72 nM.
Take CCCAACGACUGCCUAGCGAGAUUACGCUUGAGCGCCCCACUGAGGAUACCCACGGGCGAUUGGGGCACGG [G14U G48A]: the Kd was 13.2 nM.
With CCCAACGACUGCCUAGCGAGAUUACGCUUGAGCGCCCCACUGAGGAUGCCCACGGGCGAUUGGGACACGG [G14U G65A] the figure was 6.7 nM; with CCCAACGACUGCCUAGCGAGAUUACGCUUGAGCGCCCCACUGAGGAUGCCCACGGGCGAUUGGGUCACGG [G14U G65U], 8.73 nM; with CCCAACGACUGCCUAGCGAGAUUACGCUUGAGCGCCCCACUGAGGAUGCCCACGGACGAUUGGGGCACGG [G14U G56A], 9.7 nM.
As for CCCAACGACUGCCUAGCGAGAUUACGCUUGAGCGCCCCACUGAGGAUGCCCACGGUCGAUUGGGGCACGG [G14U G56U], the Kd was 7.18 nM.
Under CCCAACGACUGCCUAUCGAGAUUACGCUUGAGCGCCCCACUGAGGAUGCCCACGGGCGAUUGGGGCACGG [G14U G16U] stands 7.62 nM; under CCCAACGACUGCCUAACGAGAUUACGCUUGAGCGCCCCACUGAGGAUGCCCACGGGCGAUUGGGGCACGG [G14U G16A], 6.74 nM.
With CCCAACGACUGCCGGGGGAGAUUACGCUUGAGCGCCCCACUGAGGAUGCCCACGGGCGAUUGGGGCACGG [A15G C17G] the figure was 5.93 nM.
Under CCCAACGACUGCCUAGCGAGAUUACUCUUGAGCGCCCCACUGAGGAUGCCCACGGGCGAUUGGGGCACGG [G14U G26U] stands 6.16 nM; under CCCAACGACUGCCUAGCGAGAUUACACUUGAGCGCCCCACUGAGGAUGCCCACGGGCGAUUGGGGCACGG [G14U G26A], 5.3 nM.
Turning to CCCAACGACUGCCGUGCGAGAGUACGCUUGAGCGCCCCACUGAGGAUGCCCACGGGCGAUUGGGGCACGG [A15U U22G], the Kd was 6.74 nM.
Turning to CCCAACGACUGCCUAGCGAGAUUACGCUUGAGCGCCCCAGUGAGGAUGCCCACGGGCGAUUGGGGCACGG [G14U C40G], the Kd is 9.9 nM.
Turning to CCCAACGACUGCCUAGCGAGAUUACGCUUGAGCGCCCCAUUGAGGAUGCCCACGGGCGAUUGGGGCACGG [G14U C40U], the Kd amounted to 53.4 nM.
With CCCAACGACUGCCGGUCGAGAUUACGCUUGAGCGCCCCACUGAGGAUGCCCACGGGCGAUUGGGGCACGG [A15G G16U] the figure was 5.48 nM; with CCCAACGACUGCCGGACGAGAUUACGCUUGAGCGCCCCACUGAGGAUGCCCACGGGCGAUUGGGGCACGG [A15G G16A], 8.29 nM.
In the case of CCCAACGACUGCCGGGCGAGAUUACGCUGGAGCGCCCCACUGAGGAUGCCCACGGGCGAUUGGGGCACGG [A15G U29G], the dissociation constant Kd amounted to 5.98 nM.
With CCCAACGACUGCCUAGCGAGAUUACGCUUGAGCGCCCCACUGAGGAUGCCCACGGGCGAUUAGGGCACGG [G14U G62A] the figure was 19.1 nM; with CCCAACGACUGCCUAGCGAGAUUACGCUUGAGCGCCCCACGGAGGAUGCCCACGGGCGAUUGGGGCACGG [G14U U41G], 6.33 nM; with CCCAACGACUGCCUAGCGAGAUUACGCUUGAGCGCCCCACAGAGGAUGCCCACGGGCGAUUGGGGCACGG [G14U U41A], 51.7 nM.

Source of the values: the RNAGym collection of RNA variant scans (doi:10.1038/nmeth.2970).
